From ChEMBL document CHEMBL1148342, “Synthesis, X-ray crystal structures, stabilities, and in vitro cytotoxic activities of new heteroarylacrylonitriles” (J Med Chem, 2004)

Assays:
SISO [1] = test: Cytotoxic activity against human SISO cell line at 20 uM; format: functional
Procedure, shortened: (§1)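 Cells in RPMI-1640 with 10% FCS were seeded (1000 cells/well; KYSE-510 500, LCLC-103H 250), then exposed 24 h later for 96 h. Read-out was crystal violet staining of glutaraldehyde-fixed cells at OD 570 nm. Growth (%) = (OD treated − OD at drug addition)/(OD control − OD at drug addition) × 100.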

5637 [2] = test: Growth inhibition against human 5637 cell lines; format: functional, cell-based; conditions: Homo sapiens
Procedure, shortened: (§2)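 Cells were grown in RPMI-1640 with 2 g/L NaHCO3 and 10% FCS at 37 °C in 5% CO2, seeded at 1000 cells/well, and dosed 24 h later at five geometric dilutions for 96 h of continuous exposure. Cells were then glutaraldehyde-fixed and stained with crystal violet, with OD read at 570 nm. IC50 was taken from the dose–response data.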

KYSE-70 cell line [3] = test: Cytotoxic activity against human KYSE-70 cell line at 20 uM expressed as percent growth value; format: functional; procedure, shortened: as §1
TERT-RPE1 = test: Compound was tested for growth inhibition against human h-TERTRPE1 cell lines; format: functional, cell-based; conditions: Homo sapiens, RPE-1
Procedure, shortened: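 The noncancerous hTERT-immortalized epithelial line h-TERT-RPE1 was grown in DMEM/F-12 with 2 g/L NaHCO3 and 10% FCS (37 °C, 5% CO2) and seeded at 1000 cells/well. Substance was added 24 h later at five geometric dilutions for 96 h continuously. The read-out was crystal violet staining after glutaraldehyde fixation, OD 570 nm, with IC50 from dose–response.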

RT-4 = test: Growth inhibition against human RT-4 cell lines; format: functional, cell-based; conditions: Homo sapiens, RT-4; procedure, shortened: as §2
LCLC-103H cell line = test: Growth inhibition against human LCLC-103H cell lines; format: functional, cell-based; conditions: Homo sapiens, LCLC-103H
Procedure, shortened: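 LCLC-103H cells were grown in RPMI-1640 with 2 g/L NaHCO3 and 10% FCS (5% CO2, 37 °C) and plated at 250 cells/well. After 24 h, five geometric dilutions were applied continuously for 96 h. Fixation was with glutaraldehyde, followed by crystal violet staining and OD at 570 nm. IC50 came from the dose–response curves.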

5637 [4] = test: Cytotoxic activity against human 5637 cell line at 20 uM expressed as percent growth value; format: functional; procedure, shortened: as §1
SISO [5] = test: Growth inhibition against human SISO cell lines; format: functional, cell-based; conditions: Homo sapiens, SISO; procedure, shortened: as §2
DAN-G = test: Growth inhibition against human DAN-G cell lines; format: functional, cell-based; conditions: Homo sapiens, DAN-G; procedure, shortened: as §2
KYSE-70 cell line [6] = test: Growth inhibition against human KYSE-70 cell lines; format: functional, cell-based; conditions: Homo sapiens, KYSE-70; procedure, shortened: as §2
MCF7 = test: Growth inhibition against human MCF-7 cell lines; format: functional, cell-based; conditions: Homo sapiens, MCF7
Procedure, shortened: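 MCF-7 was cultured in RPMI-1640 with 2 g/L NaHCO3, 10% FCS, 1 mM pyruvate, MEM salts and amino acids. Plating was 1000 cells/well, then after 24 h, 96 h of continuous exposure at five geometric dilutions. Crystal violet staining of glutaraldehyde-fixed cells was read at 570 nm, and IC50 was derived from the dose–response data.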

Row | IC50 (MCF7) | SMILES | Activity (SISO [1]) | IC50 5637 [2] | Activity (KYSE-70 cell line [3]) | IC50 (TERT-RPE1) | IC50 (RT-4) | IC50 (LCLC-103H cell line) | Activity 5637 [4] | IC50 (SISO [5]) | IC50 (DAN-G) | IC50 (KYSE-70 cell line [6])
1 | – | O=[N+]([O-])c1ccc(/C=C/c2nc3ccccc3[nH]2)s1 | -1.8 | 0.27 µM | 0.7 | 0.21 µM | 0.89 µM | 0.56 µM | 0 | – | – | –
2 | 9.11 µM | N#C/C(=C\c1ccc(C(F)(F)F)cc1)c1nc2ccccc2[nH]1 | 61.8 | 12.2 µM | 69.7 | – | 16.3 µM | 1.6 µM | 34.4 | 14 µM | 17.6 µM | 15.6 µM
